# In PubChem BioAssay AID624406 (The Scripps Research Institute Molecular Screening Center, 2012):
# Active and inactive are the calls of the source.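 How the source made its calls: active means inhibition of radioligand binding at or above 50% in any panel; inactive means inhibition below 50%.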
# How the values were obtained:
# Assay in all cases: off-target binding at receptors and transporters, profiling panel, selectivity assay for HCV core dimerization inhibitor project, cell-based, radioligand binding, Ricerca panel (AID 624406)
# Adrenergic beta1 = settings: at 10 µM, active compounds read high
# Summary of the method: (§1)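 Measure: percent inhibition of radioligand binding, negative values indicating enhanced binding; Controls: reference standards in each run; Repeats: duplicate measurements per compound.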
# Histamine H1 = settings: at 10 µM, active compounds read high
# Summary of the method: as §1
# [1] = biological target: D(3) dopamine receptor (Homo sapiens) (UniProt P35462); settings: Dopamine D3, at 10 µM, active compounds read high
# Summary of the method: as §1
# [2] = system: Epidermal Growth Factor (EGF); settings: at 10 µM, active compounds read high
# Summary of the method: as §1
# [3] = biological target: Alpha-2A adrenergic receptor (Homo sapiens) (UniProt P08913); settings: Adrenergic alpha2A, at 10 µM, active compounds read high
# Summary of the method: as §1
# [4] = biological target: Neuropeptide Y receptor type 1 (Homo sapiens) (UniProt P25929); settings: Neuropeptide Y Y1, at 10 µM, active compounds read high
# Summary of the method: as §1
# [5] = biological target: Glucocorticoid receptor (Homo sapiens) (UniProt P04150); settings: at 10 µM, active compounds read high
# Summary of the method: as §1
# Adrenergic alpha1B = settings: at 10 µM, active compounds read high
# Summary of the method: as §1
# [6] = system: Serotonin (5-Hydroxytryptamine) 5-HT3; settings: at 10 µM, active compounds read high
# Summary of the method: as §1
# Bradykinin B2 = settings: at 10 µM, active compounds read high
# Summary of the method: as §1
# [7] = system: Androgen (Testosterone) AR; settings: at 10 µM, active compounds read high
# Summary of the method: as §1
# Adenosine A1 = settings: at 10 µM, active compounds read high
# Summary of the method: as §1
# Opiate mu (OP3, MOP) = settings: at 10 µM, active compounds read high
# Summary of the method: as §1
# Histamine H2 = settings: at 10 µM, active compounds read high
# Summary of the method: as §1
# [8] = biological target: Neuropeptide Y receptor type 2 (Homo sapiens) (UniProt P49146); settings: Neuropeptide Y Y2, at 10 µM, active compounds read high
# Summary of the method: as §1
# Cannabinoid CB1 = settings: at 10 µM, active compounds read high
# Summary of the method: as §1
# [9] = biological target: Delta-type opioid receptor (Homo sapiens) (UniProt P41143); settings: Opiate delat1 (OP1, DOP), at 10 µM, active compounds read high
# Summary of the method: as §1
# [10] = system: Voltage-dependent L-type calcium channel subunit beta-4 (Rattus norvegicus) + Pro-epidermal growth factor (Homo sapiens) + Estrogen receptor (Homo sapiens) + Glucocorticoid receptor (Homo sapiens) + 5-hydroxytryptamine receptor 1A (Homo sapiens) + Alpha-2A adrenergic receptor (Homo sapiens) + Adenosine receptor A3 (Homo sapiens) + Androgen receptor (Homo sapiens) + Muscarinic acetylcholine receptor M1 (Homo sapiens) + D(4) dopamine receptor (Homo sapiens) + Alpha-2A adrenergic receptor (Rattus norvegicus) + Sodium- and chloride-dependent GABA transporter 1 (Rattus norvegicus) + Endothelin receptor type B (Homo sapiens) + Histamine H2 receptor (Homo sapiens) + Endothelin-1 receptor (Homo sapiens) + Neuropeptide Y receptor type 1 (Homo sapiens) + B2 bradykinin receptor (Homo sapiens) + Sodium-dependent serotonin transporter (Homo sapiens) + Histamine H1 receptor (Homo sapiens) + Mu-type opioid receptor (Homo sapiens) + D(3) dopamine receptor (Homo sapiens) + Delta-type opioid receptor (Homo sapiens) + Kappa-type opioid receptor (Homo sapiens) + Glutamate receptor ionotropic, kainate 3 (Rattus norvegicus) + 5-hydroxytryptamine receptor 3A (Homo sapiens) + Melatonin receptor type 1A (Homo sapiens) + Neuropeptide Y receptor type 2 (Homo sapiens) + P2Y purinoceptor 1 (Rattus norvegicus) + Thyroid hormone receptor alpha (Rattus norvegicus) + Glutamate receptor ionotropic, NMDA 2B (Rattus norvegicus) + Sodium-dependent dopamine transporter (Homo sapiens) + Protein kinase C zeta type …; settings: at 10 µM, active compounds read high
# Summary of the method: as §1
# Purinergic P2Y = settings: at 10 µM, active compounds read high
# Summary of the method: as §1
# [11] = biological target: Muscarinic acetylcholine receptor M1 (Homo sapiens) (UniProt P11229); settings: at 10 µM, active compounds read high
# Summary of the method: as §1
# Calcium Channel L-Type = settings: at 10 µM, active compounds read high
# Summary of the method: as §1
# [12] = biological target: Estrogen receptor (Homo sapiens) (UniProt P03372); settings: Estrogen Eralpha, at 10 µM, active compounds read high
# Summary of the method: as §1
# Melatonin MT1 = settings: at 10 µM, active compounds read high
# Summary of the method: as §1
# Nicotinic Acetylcholine = settings: at 10 µM, active compounds read high
# Summary of the method: as §1
# [13] = biological target: Beta-2 adrenergic receptor (Homo sapiens) (UniProt P07550); settings: Adrenergic beta2, at 10 µM, active compounds read high
# Summary of the method: as §1
# [14] = biological target: Voltage-gated inwardly rectifying potassium channel KCNH2 (Homo sapiens) (UniProt Q12809); settings: Potassium Channel hERG, at 10 µM, active compounds read high
# Summary of the method: as §1
# Interleukin IL-1 = settings: at 10 µM, active compounds read high
# Summary of the method: as §1
# Phorbol Ester = settings: at 10 µM, active compounds read high
# Summary of the method: as §1
# GABAA = settings: central, at 10 µM, active compounds read high
# Summary of the method: as §1
# Adenosine A2A = settings: at 10 µM, active compounds read high
# Summary of the method: as §1
# Bradykinin B1 = settings: at 10 µM, active compounds read high
# Summary of the method: as §1
# Thyroid Hormone = settings: at 10 µM, active compounds read high
# Summary of the method: as §1
# Endothelin ETB = settings: at 10 µM, active compounds read high
# Summary of the method: as §1
# Sigma 1 = settings: at 10 µM, active compounds read high
# Summary of the method: as §1
# Potassium Channel [KATP] = settings: at 10 µM, active compounds read high
# Summary of the method: as §1
# [15] = biological target: Muscarinic acetylcholine receptor M3 (Homo sapiens) (UniProt P20309); settings: at 10 µM, active compounds read high
# Summary of the method: as §1
# Purinergic P2X = settings: at 10 µM, active compounds read high
# Summary of the method: as §1
# Imidazoline I2 = settings: central, at 10 µM, active compounds read high
# Summary of the method: as §1
# GABAB1A = settings: at 10 µM, active compounds read high
# Summary of the method: as §1
# [16] = biological target: Kappa-type opioid receptor (Homo sapiens) (UniProt P41145); settings: Opiate kappa (OP2, KOP), at 10 µM, active compounds read high
# Summary of the method: as §1
# Calcium Channel N-Type = settings: at 10 µM, active compounds read high
# Summary of the method: as §1
# [17] = system: Transporter, Serotonin (5-Hydroxytryptamine); settings: at 10 µM, active compounds read high
# Summary of the method: as §1
# Transporter, GABA = settings: at 10 µM, active compounds read high
# Summary of the method: as §1
# [18] = system: Transporter, Norepinephrine (NET); settings: at 10 µM, active compounds read high
# Summary of the method: as §1
# [19] = biological target: Muscarinic acetylcholine receptor M2 (Homo sapiens) (UniProt P08172); settings: at 10 µM, active compounds read high
# Summary of the method: as §1
# Rolipram = settings: at 10 µM, active compounds read high
# Summary of the method: as §1
# Tachykinin NK1 = settings: at 10 µM, active compounds read high
# Summary of the method: as §1
# [20] = biological target: 5-hydroxytryptamine receptor 1A (Homo sapiens) (UniProt P08908); settings: Serotonin (5-Hydroxytryptamine) 5-HT1A, at 10 µM, active compounds read high
# Summary of the method: as §1
# Adrenergic alpha1A = settings: at 10 µM, active compounds read high
# Summary of the method: as §1
# Glutamate NMDA = settings: at 10 µM, active compounds read high
# Summary of the method: as §1
# Adenosine A3 = settings: at 10 µM, active compounds read high
# Summary of the method: as §1
# [21] = biological target: 5-hydroxytryptamine receptor 2B (Homo sapiens) (UniProt P41595); settings: Serotonin (5-Hydroxytryptamine) 5-HT2B, at 10 µM, active compounds read high
# Summary of the method: as §1
# [22] = system: Transporter, Dopamine (DAT); settings: at 10 µM, active compounds read high
# Summary of the method: as §1
# [23] = system: Leukotriene, Cysteinyl CysLT1; settings: at 10 µM, active compounds read high
# Summary of the method: as §1
# Dopamine D2S = settings: at 10 µM, active compounds read high
# Summary of the method: as §1
# Histamine H3 = settings: at 10 µM, active compounds read high
# Summary of the method: as §1
# [24] = biological target: Platelet-activating factor receptor (Homo sapiens) (UniProt P25105); settings: Platelet Activating Factor (PAF), at 10 µM, active compounds read high
# Summary of the method: as §1
# Glutamate Kainate = settings: at 10 µM, active compounds read high
# Summary of the method: as §1
# Endothelin ETA = settings: at 10 µM, active compounds read high
# Summary of the method: as §1
# Prostanoid EP4 = settings: at 10 µM, active compounds read high
# Summary of the method: as §1
# Adrenergic alpha1D = settings: at 10 µM, active compounds read high
# Summary of the method: as §1
# [25] = biological target: D(1A) dopamine receptor (Homo sapiens) (UniProt P21728); settings: Dopamine D1, at 10 µM, active compounds read high
# Summary of the method: as §1
# Dopamine D4.2 = settings: at 10 µM, active compounds read high
# Summary of the method: as §1
# Sequence of Muscarinic acetylcholine receptor M3 (Homo sapiens) (P20309 whole entry, looked up): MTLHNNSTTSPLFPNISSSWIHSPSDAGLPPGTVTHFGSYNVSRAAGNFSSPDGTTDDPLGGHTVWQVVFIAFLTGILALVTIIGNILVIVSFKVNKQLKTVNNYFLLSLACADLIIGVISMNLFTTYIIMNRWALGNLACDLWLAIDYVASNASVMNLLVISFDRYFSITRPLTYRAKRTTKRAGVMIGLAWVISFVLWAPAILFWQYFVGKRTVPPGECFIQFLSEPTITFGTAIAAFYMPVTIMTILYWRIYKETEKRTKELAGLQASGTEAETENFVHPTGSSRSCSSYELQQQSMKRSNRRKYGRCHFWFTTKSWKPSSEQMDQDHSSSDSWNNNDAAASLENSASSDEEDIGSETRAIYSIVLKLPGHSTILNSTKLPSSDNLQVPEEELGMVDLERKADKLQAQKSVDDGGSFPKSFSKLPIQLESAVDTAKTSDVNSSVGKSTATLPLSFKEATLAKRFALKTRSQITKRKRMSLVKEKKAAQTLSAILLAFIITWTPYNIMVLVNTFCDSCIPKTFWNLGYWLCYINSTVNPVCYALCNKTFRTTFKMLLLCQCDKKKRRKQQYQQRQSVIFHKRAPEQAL
# Sequence of Voltage-gated inwardly rectifying potassium channel KCNH2 (Homo sapiens) (Q12809 whole entry, looked up): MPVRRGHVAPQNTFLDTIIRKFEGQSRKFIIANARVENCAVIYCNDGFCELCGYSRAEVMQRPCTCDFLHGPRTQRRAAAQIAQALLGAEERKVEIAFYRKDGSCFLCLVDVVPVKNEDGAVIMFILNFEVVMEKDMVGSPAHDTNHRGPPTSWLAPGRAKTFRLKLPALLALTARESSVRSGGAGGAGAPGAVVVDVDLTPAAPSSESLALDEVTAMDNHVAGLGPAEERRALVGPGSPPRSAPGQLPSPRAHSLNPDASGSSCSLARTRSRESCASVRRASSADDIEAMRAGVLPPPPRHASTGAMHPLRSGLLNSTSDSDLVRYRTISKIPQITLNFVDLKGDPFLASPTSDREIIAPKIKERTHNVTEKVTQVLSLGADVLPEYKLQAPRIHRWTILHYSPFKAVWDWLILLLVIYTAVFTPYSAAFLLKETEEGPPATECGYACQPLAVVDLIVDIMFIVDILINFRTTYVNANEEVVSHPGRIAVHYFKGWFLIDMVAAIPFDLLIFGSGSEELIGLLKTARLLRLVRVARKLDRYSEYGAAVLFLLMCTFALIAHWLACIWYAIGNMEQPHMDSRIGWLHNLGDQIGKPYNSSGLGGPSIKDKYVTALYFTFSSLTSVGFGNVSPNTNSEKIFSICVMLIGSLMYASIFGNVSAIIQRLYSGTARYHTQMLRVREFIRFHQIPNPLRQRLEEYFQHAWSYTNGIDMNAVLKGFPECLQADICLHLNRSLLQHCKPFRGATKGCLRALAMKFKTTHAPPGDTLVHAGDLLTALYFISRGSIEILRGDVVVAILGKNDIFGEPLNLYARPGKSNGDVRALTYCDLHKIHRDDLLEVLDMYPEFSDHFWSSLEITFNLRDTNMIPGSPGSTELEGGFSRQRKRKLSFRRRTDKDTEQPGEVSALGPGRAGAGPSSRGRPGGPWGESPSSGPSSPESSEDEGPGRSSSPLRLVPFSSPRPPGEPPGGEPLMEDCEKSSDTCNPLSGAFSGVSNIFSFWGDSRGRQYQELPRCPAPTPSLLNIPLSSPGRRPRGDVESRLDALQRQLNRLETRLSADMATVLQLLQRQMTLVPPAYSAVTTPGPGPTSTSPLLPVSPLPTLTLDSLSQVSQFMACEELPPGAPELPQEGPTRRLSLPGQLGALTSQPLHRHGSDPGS
# Sequence of Alpha-2A adrenergic receptor (Homo sapiens) (P08913 whole entry, looked up): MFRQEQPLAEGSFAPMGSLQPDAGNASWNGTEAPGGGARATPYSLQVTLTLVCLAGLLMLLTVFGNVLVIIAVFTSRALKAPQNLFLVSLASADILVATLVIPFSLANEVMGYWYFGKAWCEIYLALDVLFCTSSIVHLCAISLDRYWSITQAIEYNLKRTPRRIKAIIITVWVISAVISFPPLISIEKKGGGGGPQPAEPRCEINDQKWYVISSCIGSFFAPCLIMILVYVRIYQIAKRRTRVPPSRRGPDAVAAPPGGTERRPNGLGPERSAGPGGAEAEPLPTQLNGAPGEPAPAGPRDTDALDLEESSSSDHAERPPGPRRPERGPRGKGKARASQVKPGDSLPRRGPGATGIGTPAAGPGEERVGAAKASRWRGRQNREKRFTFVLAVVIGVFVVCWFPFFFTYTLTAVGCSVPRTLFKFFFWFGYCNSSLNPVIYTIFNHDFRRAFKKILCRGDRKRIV
# Sequence of 5-hydroxytryptamine receptor 1A (Homo sapiens) (P08908 whole entry, looked up): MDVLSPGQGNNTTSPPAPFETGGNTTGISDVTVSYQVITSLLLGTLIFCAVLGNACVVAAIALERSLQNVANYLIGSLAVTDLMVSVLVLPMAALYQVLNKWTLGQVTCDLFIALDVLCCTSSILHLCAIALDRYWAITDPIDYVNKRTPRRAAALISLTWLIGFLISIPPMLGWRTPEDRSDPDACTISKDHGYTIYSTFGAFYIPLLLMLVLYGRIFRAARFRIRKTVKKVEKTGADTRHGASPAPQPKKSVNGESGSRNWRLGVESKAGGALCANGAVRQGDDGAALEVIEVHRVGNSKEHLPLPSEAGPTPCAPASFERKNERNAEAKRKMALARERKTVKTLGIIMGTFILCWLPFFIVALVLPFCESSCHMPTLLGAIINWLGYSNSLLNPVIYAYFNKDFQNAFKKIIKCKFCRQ
# Sequence of Muscarinic acetylcholine receptor M2 (Homo sapiens) (P08172 whole entry, looked up): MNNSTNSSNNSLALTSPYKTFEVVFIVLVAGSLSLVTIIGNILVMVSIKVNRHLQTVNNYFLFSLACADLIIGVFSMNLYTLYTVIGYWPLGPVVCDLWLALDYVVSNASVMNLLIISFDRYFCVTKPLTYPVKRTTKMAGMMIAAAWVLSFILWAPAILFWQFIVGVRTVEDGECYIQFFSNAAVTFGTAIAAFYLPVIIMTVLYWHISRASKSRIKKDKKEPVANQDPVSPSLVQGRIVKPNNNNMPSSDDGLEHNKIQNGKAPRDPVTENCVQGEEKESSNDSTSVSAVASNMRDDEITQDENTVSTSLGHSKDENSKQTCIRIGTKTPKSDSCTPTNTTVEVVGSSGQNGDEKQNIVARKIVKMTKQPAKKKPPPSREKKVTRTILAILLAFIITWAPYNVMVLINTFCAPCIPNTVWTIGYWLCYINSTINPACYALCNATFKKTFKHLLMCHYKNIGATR
# Sequence of Glucocorticoid receptor (Homo sapiens) (P04150 whole entry, looked up): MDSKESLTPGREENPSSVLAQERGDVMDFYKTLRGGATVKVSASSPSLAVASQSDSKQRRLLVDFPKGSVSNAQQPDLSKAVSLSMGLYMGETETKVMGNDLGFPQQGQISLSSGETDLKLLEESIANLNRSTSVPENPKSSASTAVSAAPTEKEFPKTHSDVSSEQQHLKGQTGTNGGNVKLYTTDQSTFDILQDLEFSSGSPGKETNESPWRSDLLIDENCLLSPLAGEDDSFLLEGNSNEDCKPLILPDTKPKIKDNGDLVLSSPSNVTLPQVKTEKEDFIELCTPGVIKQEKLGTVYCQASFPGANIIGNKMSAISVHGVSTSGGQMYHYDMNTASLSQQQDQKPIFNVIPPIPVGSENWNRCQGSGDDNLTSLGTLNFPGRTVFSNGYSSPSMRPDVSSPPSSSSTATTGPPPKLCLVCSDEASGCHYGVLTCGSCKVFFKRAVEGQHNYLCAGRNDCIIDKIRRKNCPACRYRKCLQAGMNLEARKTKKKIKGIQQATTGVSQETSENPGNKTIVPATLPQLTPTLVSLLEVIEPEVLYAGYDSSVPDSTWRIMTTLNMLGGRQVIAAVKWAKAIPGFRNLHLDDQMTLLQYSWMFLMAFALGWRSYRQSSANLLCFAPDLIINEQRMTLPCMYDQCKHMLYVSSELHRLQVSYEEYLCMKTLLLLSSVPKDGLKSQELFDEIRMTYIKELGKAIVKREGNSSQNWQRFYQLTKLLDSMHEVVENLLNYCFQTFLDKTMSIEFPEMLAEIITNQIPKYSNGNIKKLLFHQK
# Sequence of Neuropeptide Y receptor type 1 (Homo sapiens) (P25929 whole entry, looked up): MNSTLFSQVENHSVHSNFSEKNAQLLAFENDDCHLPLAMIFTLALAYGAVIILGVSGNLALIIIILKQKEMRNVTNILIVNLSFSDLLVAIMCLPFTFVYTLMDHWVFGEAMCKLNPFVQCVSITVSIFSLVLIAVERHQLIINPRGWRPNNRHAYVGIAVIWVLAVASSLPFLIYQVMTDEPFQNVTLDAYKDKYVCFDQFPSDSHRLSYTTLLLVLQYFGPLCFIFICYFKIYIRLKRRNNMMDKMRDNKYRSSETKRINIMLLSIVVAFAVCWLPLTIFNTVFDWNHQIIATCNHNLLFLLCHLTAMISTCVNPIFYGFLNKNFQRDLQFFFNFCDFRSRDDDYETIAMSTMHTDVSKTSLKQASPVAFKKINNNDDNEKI
# Sequence of Estrogen receptor (Homo sapiens) (P03372 whole entry, looked up): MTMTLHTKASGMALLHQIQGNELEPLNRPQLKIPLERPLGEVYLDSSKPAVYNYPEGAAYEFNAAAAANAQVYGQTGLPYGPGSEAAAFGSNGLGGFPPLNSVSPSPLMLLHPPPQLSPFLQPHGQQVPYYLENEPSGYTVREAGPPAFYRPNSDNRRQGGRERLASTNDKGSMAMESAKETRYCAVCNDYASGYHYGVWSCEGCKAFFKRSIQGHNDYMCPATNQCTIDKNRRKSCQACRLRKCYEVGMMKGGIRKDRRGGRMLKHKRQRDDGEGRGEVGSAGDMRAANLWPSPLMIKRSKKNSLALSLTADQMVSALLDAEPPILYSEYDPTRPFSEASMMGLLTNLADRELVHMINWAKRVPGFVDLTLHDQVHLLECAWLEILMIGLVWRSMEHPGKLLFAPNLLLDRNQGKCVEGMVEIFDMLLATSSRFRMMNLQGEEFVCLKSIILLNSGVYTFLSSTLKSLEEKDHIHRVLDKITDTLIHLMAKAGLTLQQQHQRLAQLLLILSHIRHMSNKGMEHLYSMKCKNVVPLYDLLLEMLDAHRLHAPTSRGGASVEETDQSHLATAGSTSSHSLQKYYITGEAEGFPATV
smiles,measurement,setting,value
Cc1ccc(Cc2c(C)nc3nc(SCC(=O)NCCN4CCNCC4)nn3c2C)cc1,inhibition of radioligand binding,Adrenergic beta1,-2% (inactive)
same,inhibition of radioligand binding,Histamine H1,24% (inactive)
same,inhibition of radioligand binding,[1],0% (inactive)
same,inhibition of radioligand binding,[2],7% (inactive)
same,inhibition of radioligand binding,[3],16% (inactive)
same,inhibition of radioligand binding,[4],0% (inactive)
same,inhibition of radioligand binding,[5],17% (inactive)
same,inhibition of radioligand binding,Adrenergic alpha1B,63%
same,inhibition of radioligand binding,[6],-4% (inactive)
same,inhibition of radioligand binding,Bradykinin B2,-4% (inactive)
same,inhibition of radioligand binding,[7],7% (inactive)
same,inhibition of radioligand binding,Adenosine A1,9% (inactive)
same,inhibition of radioligand binding,"Opiate mu (OP3, MOP)",11% (inactive)
same,inhibition of radioligand binding,Histamine H2,6% (inactive)
same,inhibition of radioligand binding,[8],-3% (inactive)
same,inhibition of radioligand binding,Cannabinoid CB1,9% (inactive)
same,inhibition of radioligand binding,[9],-3% (inactive)
same,inhibition of radioligand binding,[10],1% (inactive)
same,inhibition of radioligand binding,Purinergic P2Y,3% (inactive)
same,inhibition of radioligand binding,[11],42% (inactive)
same,inhibition of radioligand binding,Calcium Channel L-Type; Benzothiazepine site,11% (inactive)
same,inhibition of radioligand binding,Calcium Channel L-Type; Dihydropyridine site,3% (inactive)
same,inhibition of radioligand binding,[12],-4% (inactive)
same,inhibition of radioligand binding,Melatonin MT1,3% (inactive)
same,inhibition of radioligand binding,Nicotinic Acetylcholine,1% (inactive)
same,inhibition of radioligand binding,[13],14% (inactive)
same,inhibition of radioligand binding,[14],13% (inactive)
same,inhibition of radioligand binding,Interleukin IL-1,13% (inactive)
same,inhibition of radioligand binding,Phorbol Ester,-1% (inactive)
same,inhibition of radioligand binding,GABAA; Flunitrazepam site,19% (inactive)
same,inhibition of radioligand binding,GABAA; Muscimol site,26% (inactive)
same,inhibition of radioligand binding,Adenosine A2A,-2% (inactive)
same,inhibition of radioligand binding,Bradykinin B1,5% (inactive)
same,inhibition of radioligand binding,Thyroid Hormone,5% (inactive)
same,inhibition of radioligand binding,Endothelin ETB,-1% (inactive)
same,inhibition of radioligand binding,Sigma 1,12% (inactive)
same,inhibition of radioligand binding,Potassium Channel [KATP],-11% (inactive)
same,inhibition of radioligand binding,[15],54%
same,inhibition of radioligand binding,Purinergic P2X,6% (inactive)
same,inhibition of radioligand binding,Imidazoline I2,31% (inactive)
same,inhibition of radioligand binding,GABAB1A,7% (inactive)
same,inhibition of radioligand binding,[16],18% (inactive)
same,inhibition of radioligand binding,Calcium Channel N-Type,5% (inactive)
same,inhibition of radioligand binding,[17],16% (inactive)
same,inhibition of radioligand binding,"Transporter, GABA",2% (inactive)
same,inhibition of radioligand binding,[18],17% (inactive)
same,inhibition of radioligand binding,[19],49% (inactive)
same,inhibition of radioligand binding,Rolipram,1% (inactive)
same,inhibition of radioligand binding,Tachykinin NK1,24% (inactive)
same,inhibition of radioligand binding,[20],15% (inactive)
same,inhibition of radioligand binding,Adrenergic alpha1A,27% (inactive)
same,inhibition of radioligand binding,Glutamate NMDA; Glycine site,10% (inactive)
same,inhibition of radioligand binding,Glutamate NMDA; Phencyclidine site,12% (inactive)
same,inhibition of radioligand binding,Glutamate NMDA; agonist site,3% (inactive)
same,inhibition of radioligand binding,Adenosine A3,2% (inactive)
same,inhibition of radioligand binding,[21],21% (inactive)
same,inhibition of radioligand binding,[22],62%
same,inhibition of radioligand binding,[23],-7% (inactive)
same,inhibition of radioligand binding,Dopamine D2S,5% (inactive)
same,inhibition of radioligand binding,Histamine H3,9% (inactive)
same,inhibition of radioligand binding,[24],3% (inactive)
same,inhibition of radioligand binding,Glutamate Kainate,16% (inactive)
same,inhibition of radioligand binding,Endothelin ETA,-5% (inactive)
same,inhibition of radioligand binding,Prostanoid EP4,1% (inactive)
same,inhibition of radioligand binding,Adrenergic alpha1D,60%
same,inhibition of radioligand binding,[25],6% (inactive)
same,inhibition of radioligand binding,Dopamine D4.2,-1% (inactive)
